This is one part of a sample in which hits are shown more often than they occur.
UPR XBP1 act = activators of adaptive XBP1 UPR arm, primary screen, cell-based, CHO-XBP1 luciferase reporter, luminescence, uHTS; IRE1-XBP1 UPR activation; percent of tunicamycin response, DMSO as zero; activation, % at 20 µM; 330,000 tested, 0.33% active;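 active = versus positive control, 20 µM dose yields 30% or more activation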;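 note: 100% = tunicamycin at 10 µg/mL and 0% = DMSO only wells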
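Material: CHO cell line with stable XBP1 luciferase reporter; schedule: 16-18 h cell attachment at 37 °C, then 6 h compound exposure; signal: glow luminescence from Steady-Glo reagent; medium: serum-containing F12 medium, 10% FBS; benchmarks: tunicamycin 10 µg/mL and vehicle-only wells; read-out: percent activation relative to tunicamycin reference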
Cardio protect = cardioprotection against H2O2-induced cell death, primary screen, uHTS, H9c2 cells, ATPLite luminescence. H9c2 cardiomyocytes, H2O2 injury protection, 2 h. protection from H2O2 cell death, % at 20 µM. 360,000 tested, 0.63% active. AID 588492, 2011;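 active = compounds giving at least 50% protection of heart cells from peroxide-induced death in the single-dose screen, raw or plate-pattern-corrected value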;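 note: 0% = DMSO wells with peroxide and 100% = DMSO wells without peroxide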
UPR CHOP act = activators of apoptotic CHOP UPR arm, primary screen, cell-based, CHO-CHOP luciferase reporter, luminescence, uHTS. 330,000 tested, 0.34% active. UPR activation; percent of tunicamycin response over DMSO baseline. activation, % at 10 µM;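 active = at 10 µM dose, activation of 40% or more, normalized to positive control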;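 note: 100% = tunicamycin at 10 µg/mL and 0% = DMSO alone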
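Assay system: CHO cells with stable CHOP pathway luciferase reporter; Buffer or medium: F12 plus 10% serum; Times: 16-18 h cell attachment, then 6 h compound exposure, 37 °C; Signal: luciferase luminescence; Read-out basis: percent activation relative to tunicamycin control; Control set: tunicamycin high control, DMSO low control.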
CHOP inh = inhibitors of CHOP promoter induction, primary screen, cell-based, unfolded protein response, luciferase reporter; AID 2732, 2010; 220,000 tested, 3.8% active; CHO-K1 CHOP-promoter luciferase, tunicamycin-induced, 15-18 h; inhibition, % at 10 µM;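 active = compounds that reduced the stress-induced luciferase reporter signal by more than about 70% of percent inhibition, limit read from the data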;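 note: 0% = tunicamycin plus vehicle and 100% = wells without tunicamycin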
iPSC survival up = enhancers of single-cell hiPSC survival, primary screen, ATPlite luminescence | 100% = ROCK inhibitor wells, 0% = DMSO | survival enhancement, % at 20 µM | 360,000 tested, 0.044% active | AID 602274, 2012; in the data active = survival enhancement above about 18%;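 note: cells exposed to compounds for 16 hours before the ATP read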
CHOP confirm = retest of CHOP induction inhibitors, confirmation, cell-based; inhibition, % at 10 µM; CHO-CHOP promoter luciferase reporter, tunicamycin-induced, luminescence; 2,100 tested, 45% active; AID 504437, 2011; shares compounds with CHOP inh;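 active = mean of three repeat readings of reporter signal inhibition above a set limit, cut at about 70% in these data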;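 note: 0% = tunicamycin plus vehicle and 100% = wells lacking tunicamycin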
Starred values were filed as active, the others as inactive; x = no result given.

SMILES	UPR XBP1 act	Cardio protect	UPR CHOP act	CHOP inh	iPSC survival up	CHOP confirm
Cc1nn(Cc2c(Cl)cccc2Cl)c(C)c1NC(=O)c1cc(C(C)C)on1	-3	9	0	x	3	96*
O=C1c2ccccc2C(=O)N1Nc1ccccc1	-2	-5	0	17	2	x
Cc1ccc(Cn2c(-c3nonc3N)nc3ccccc32)cc1	0	-12	-1	105*	3	19
CCCNC(=O)COC(=O)c1ccccc1C(=O)c1ccc(Cl)c([N+](=O)[O-])c1	-4	-13	25	102*	20*	-19
CCCC(=O)NC(Nc1cc(C(F)(F)F)ccc1Cl)C(Cl)(Cl)Cl (stereo not given)	2	-26	0	97*	-2	50
NS(=O)(=O)c1ccc(NCc2ccccc2OCc2ccc(F)cc2)cc1	-4	-23	0	42	-1	x
COc1ccc(-c2nc3ccc(C)cn3c2Cc2ccccc2)cc1OC	x	10	x	x	-1	x
FC(F)(F)c1cc(-c2cccs2)nc(N2CCOCC2)n1	0	-13	1	100*	0	26
CCOC(=O)[C@@H](NC(=O)/C=C/[C@H]1O[C@@H](n2cc(C)c(=O)[nH]c2=O)C[C@@H]1O)C(C)C	x	8	x	x	2	x
CC(C)C[C@H](NC(=O)c1[nH]cnc1C(=O)N[C@@H](C)C(=O)OC(C)(C)C)C(=O)OC(C)(C)C	-4	3	1	104*	0	134*
CCOc1ccc(N(CC(=O)NCc2ccccc2C)S(C)(=O)=O)cc1	0	0	11	x	-1	x
Cc1ccc(-n2c(C)cc3c2CC(C)(C)CC3=O)cc1C	1	1	0	105*	2	38
O=C(Nc1nc2ccc(SC(F)F)cc2s1)c1ccc(NS(=O)(=O)c2ccc(F)c(F)c2)cc1	2	-19	7	106*	2	-5
COc1ccccc1NCC(O)COc1ccc(C(C)(C)C)cc1 (stereo not given)	-1	-26	-1	105*	0	120*
Cc1onc(-c2ccccc2)c1C(=O)OCC(=O)c1ccc(F)cc1	x	1	x	x	-2	x
COc1ccc(NC(=O)c2cc3n(n2)C(C(F)(F)F)CC(c2ccc4c(c2)OCO4)N3)cc1OC (stereo not given)	-3	16	0	62	4	x
Cc1cc(/C=C2\SC(=O)N(C)C2=O)c(C)n1-c1ccc(O)cc1	-6	-14	0	x	0	x
O=C(/C=C/c1cccc([N+](=O)[O-])c1)c1ccc([N+](=O)[O-])o1	x	-23	x	x	13	x
COc1ccc(C(=O)NC(=O)Nc2cc(C)ccn2)cc1	-9	-21	-9	105*	-2	103*
COc1cccc(-c2csc(N3CCN(C(=S)Nc4ccccc4)CC3)n2)c1	-1	-1	1	39	-1	x
O=C(NNc1ccccc1[N+](=O)[O-])Nc1ccc(Cl)c(Cl)c1	-1	-25	2	101*	-1	71*
Nc1nonc1-c1nc2ccccc2n1Cc1ccc(Cl)cc1	4	-7	0	6	-4	x
COc1ccc(C(=O)c2sc(NC(C)C)nc2N)cc1OC	1	8	-4	46	2	x
O=C(COC(=O)C12CC3CC(CC(O)(C3)C1)C2)Nc1ccc(OC(F)F)cc1	0	-6	2	x	0	x
Nc1cccc2c1C(=O)N(C(=O)/C=C/c1cccc(F)c1)C2=O	3	1	14	103*	-4	127*
SMILES	UPR XBP1 act	Cardio protect	UPR CHOP act	CHOP inh	iPSC survival up	CHOP confirm
C[C@H](CO)N1C[C@H](C)[C@@H](CN(C)C(=O)Nc2ccc(C(F)(F)F)cc2)Oc2c(NC(=O)CCC(F)(F)F)cccc2C1=O	-2	-3	3	x	0	x
O=C(CCN1C(=O)/C(=C/C=C/c2ccccc2)SC1=S)Nc1cccnc1	18	-11	23	102*	0	30
CC(C)CCn1c(SCc2ccc(Cl)cc2)nc2c1c(=O)[nH]c(=O)n2C	18	-13	1	97*	2	93*
O=C1c2cccc3c([N+](=O)[O-])ccc(c23)C(=O)N1c1ccccn1	-8	-40	-6	101*	-2	84*
CCOc1ccc(NC(=O)COc2ccc(C(=O)NCc3cccc(OC)c3)cc2OC)cc1	-5	-5	-1	x	0	x
CCCOc1ccccc1C1CC(=O)NC(C)=C1C(=O)OCC(C)C (stereo not given)	1	-13	2	99*	2	116*
COc1cccc(C(O)c2nc(-c3ccc(N(C)C)cc3)cs2)c1 (stereo not given)	x	-17	x	x	-1	x
C=CCC1(CC=C)CCCN1C(=O)c1ccc2oc(CCCC)nc2c1	x	-19	x	x	4	x
COc1ccc(C(=O)Cn2cc[n+](C)c2)cc1	-3	9	-1	x	0	x
CCCCCc1c(-c2ccc(Br)cc2)ncn1CCc1ccccc1OC	x	x	x	x	0	x
CCOc1ccc(NC(=O)c2ccccc2NC(=O)CN(C)CC(=O)Nc2ccc(C)cc2)cc1	5	-1	1	107*	6	53
Cc1ccc(NC(=O)Nc2cnccn2)cc1Cl	3	-5	0	9	-1	x
O=C(NCc1ccc(F)cc1)c1cc(C2CCCN(C(=O)c3ccc4ccccc4c3)C2)on1 (stereo not given)	x	-4	x	x	1	x
COc1ccccc1NS(=O)(=O)c1cc([N+](=O)[O-])ccc1N/N=C/c1c[nH]c2ccccc12	7	-7	-1	98*	2	52
CC(=O)/C(=C/N(C)C)C(=O)Nc1ccc(Cl)cc1Cl	2	-7	1	12	-1	x
O=S1(=O)CC(N2CCN(CCO)CC2)CN1Cc1cn(Cc2ccccc2C(F)(F)F)nn1 (stereo not given)	x	3	x	x	-1	x
Cc1ccc(NC(=O)c2ccc(Nc3c([N+](=O)[O-])cc([N+](=O)[O-])cc3[N+](=O)[O-])cc2)cc1	-5	-28	-6	104*	-1	108*
COc1ccccc1NC(=O)c1c(Nc2ccccc2F)sc(C(=O)Nc2cccc(Cl)c2)c1N	3	-21	5	108*	-2	63
COc1ccc(-c2cc(=O)oc3c(C)c(OC(C)C(C)=O)ccc23)cc1 (stereo not given)	1	23	-1	x	0	x
CCOC(=O)c1c(CSc2ccccc2)oc2ccc(O)cc12	8	-25	0	105*	-3	14
C[n+]1cccc(NC(=O)c2ccccc2)c1	x	x	x	x	0	x
